Calls of active or inactive are those of the source. The calls are words filed in the database; no cut-off is given here.
Assays:
[1] = target: Glyceraldehyde-3-phosphate dehydrogenase (Homo sapiens) (UniProt P04406); experiment: Binding affinity to human recombinant his tagged GAPDH expressed in Escherichia coli assessed as absolute rate constant at 2 mM at pH 7 in presence of beta mercaptoethanol measured for 1 hr by HPLC method
[2] = target: Glyceraldehyde-3-phosphate dehydrogenase (Homo sapiens) (UniProt P04406); experiment: Covalent inhibition of human recombinant his tagged GAPDH expressed in Escherichia coli assessed as residual activity at 100 uM measured after 3 hrs by spectrophotometric analysis
Method in brief: (§1)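 His-tagged hGAPDH from E. coli, 2 μM, preincubated at 25 °C with 10, 50 or 100 μM inhibitor for 30 min or 3 h in 10 mM TEA, 5 mM EDTA, 10 mM arsenate, pH 7.6. Residual activity of aliquots (enzyme 30–50 nM) measured with 1.5 mM NAD+, 100 μM DL-GAP, NADH at 340 nm, 25 °C. Relative to untreated enzyme; independent duplicates, mean ± SD.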

[3] = target: Glyceraldehyde-3-phosphate dehydrogenase (Homo sapiens) (UniProt P04406); experiment: Binding affinity to human recombinant his tagged GAPDH expressed in Escherichia coli assessed as time constant at 200 uM measured after 1 min by spectrophotometric analysis
Method in brief: (§2)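 Racker band loss. 100 μM His-tagged hGAPDH (expressed in E. coli) with 200 μM inhibitor in 10 mM TEA, 5 mM EDTA, 10 mM KH2PO4, pH 7.6. Absorbance at 340 nm followed until reaction completion; traces fitted to a kinetic equation.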

PaCa-44 [4] = experiment: Antiproliferative activity against human PaCa-44 cells assessed as reduction in cell growth at 1 to 100 uM incubated for 48 hrs by crystal violet staining based analysis; format: functional; conditions: dose 1-100 µM
Method in brief: (§3)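 PDAC lines and normal fibroblasts in DMEM-Glutamax, 10% FBS, 50 μg/ml gentamicin, 37 °C, 5% CO2. Seeded 5×10^3 cells/well for PDAC lines and 8×10^3 cells/well for fibroblasts. After 24 h, treated 48 h with 1–100 μM from 100 mM DMSO stocks. Crystal Violet read at A595, normalized to untreated cells. Mean ± SD (n = 4).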

[5] = target: Glyceraldehyde-3-phosphate dehydrogenase (Homo sapiens) (UniProt P04406); experiment: Inhibition of recombinant his tagged-GAPDH in human PaCa-3 cells expressed in Escherichia coli at 100 uM relative to control
MIA PaCa-2 [6] = experiment: Antiproliferative activity in human MIA PaCa-2 cells habouring p53 mutant/R248W assessed as decrease in cell growth at 10 uM measured after 48 hrs by Crystal violet staining based analysis; format: functional
Method in brief: (§4)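 PaCa-3 (wt p53) and mutant-p53 PDAC lines exposed 48 h to 5 or 10 μM. Growth by Crystal Violet staining, each line normalized to its own untreated control. Mean ± SD, n = 4.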

PaCa-44 [7] = experiment: Antiproliferative activity in human PaCa-44 cells habouring p53 mutant/C176S assessed as decrease in cell growth at 10 uM measured after 48 hrs by Crystal violet staining based analysis; format: functional; method in brief: as §4
MIA PaCa-2 [8] = experiment: Antiproliferative activity in human MIA PaCa-2 cells measured after 48 hrs by Crystal violet staining based analysis; format: functional, cell-based; conditions: MIA PaCa-2, 48 h
Method in brief: (§5)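 IC50 from Crystal Violet growth curves. Cells in DMEM-Glutamax with 10% FBS, seeded, then exposed after 24 h to 1–100 μM for 48 h. A595 normalized to untreated cells. Three independent experiments.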

PANC-1 [9] = experiment: Antiproliferative activity in human PANC-1 cells measured after 48 hrs by Crystal violet staining based analysis; format: functional, cell-based; conditions: PANC-1, 48 h; method in brief: as §5
PANC-1 [10] = experiment: Antiproliferative activity in human PANC-1 cells habouring p53 mutant/R273H assessed as decrease in cell growth at 10 uM measured after 48 hrs by Crystal violet staining based analysis; format: functional; method in brief: as §4
[11] = target: Glyceraldehyde-3-phosphate dehydrogenase (Homo sapiens) (UniProt P04406); experiment: Binding affinity to human recombinant his tagged GAPDH expressed in Escherichia coli assessed as pseudo first order reaction at 2 mM at pH 7 in presence of beta mercaptoethanol measured for 1 hr by HPLC method
[12] = target: Glyceraldehyde-3-phosphate dehydrogenase (Homo sapiens) (UniProt P04406); experiment: Inhibition of recombinant his tagged-GAPDH in human PaCa-44 cells expressed in Escherichia coli at 100 uM relative to control
PANC-1 [13] = experiment: Antiproliferative activity against human PANC-1 cells assessed as reduction in cell growth at 1 to 100 uM incubated for 48 hrs by crystal violet staining based analysis; format: functional; conditions: dose 1-100 µM; method in brief: as §3
[14] = target: Glyceraldehyde-3-phosphate dehydrogenase (Homo sapiens) (UniProt P04406); experiment: Covalent inhibition of human recombinant his tagged GAPDH expressed in Escherichia coli at 10 uM measured after 30 mins by spectrophotometric analysis relative to control; method in brief: as §1
PaCa-3 = experiment: Antiproliferative activity against human PaCa-3 cells assessed as reduction in cell growth at 1 to 100 uM incubated for 48 hrs by crystal violet staining based analysis; format: functional; conditions: dose 1-100 µM; method in brief: as §3
[15] = target: Glyceraldehyde-3-phosphate dehydrogenase (Homo sapiens) (UniProt P04406); experiment: Inhibition of human recombinant his tagged GAPDH expressed in Escherichia coli at 10 uM incubated for 48 hrs relative to control
Method in brief: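 Recombinant hGAPDH, 2 μM, with 10 μM inhibitor for 48 h at 37 °C in TEA/EDTA buffer, pH 7.6. Residual activity measured by the arsenate/NAD+/GAP assay, NADH at 340 nm, 25 °C. Expressed versus untreated enzyme; independent duplicates, mean ± SD.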

[16] = target: Glyceraldehyde-3-phosphate dehydrogenase (Homo sapiens) (UniProt P04406); experiment: Covalent inhibition of human recombinant his tagged GAPDH expressed in Escherichia coli at 50 uM measured after 30 mins by spectrophotometric analysis relative to control; method in brief: as §1
[17] = target: Glyceraldehyde-3-phosphate dehydrogenase (Homo sapiens) (UniProt P04406); experiment: Covalent inhibition of human recombinant his tagged GAPDH expressed in Escherichia coli at 100 uM measured after 3 hrs by spectrophotometric analysis relative to control; method in brief: as §1
[18] = Antiproliferative activity in human PaCa-3 cells habouring wild type p53 assessed as decrease in cell growth at 5 uM measured after 48 hrs by Crystal violet staining based analysis relative to control; format: functional; set-up: scale not given: the % may be the effect or the level left; method in brief: as §4
[19] = Antiproliferative activity in human PaCa-44 cells measured after 48 hrs by Crystal violet staining based analysis; format: functional, cell-based; conditions: PaCa-44, 48 h; method in brief: as §5
[20] = target: Glyceraldehyde-3-phosphate dehydrogenase (Homo sapiens) (UniProt P04406); experiment: Inhibition of recombinant his tagged-GAPDH in human PANC-1 cells expressed in Escherichia coli at 100 uM relative to control
[21] = Antiproliferative activity in human PaCa-3 cells measured after 48 hrs by Crystal violet staining based analysis; format: functional, cell-based; conditions: Paca3, 48 h; method in brief: as §5
MIA PaCa-2 [22] = experiment: Antiproliferative activity against human MIA PaCa-2 cells assessed as reduction in cell growth at 1 to 100 uM incubated for 48 hrs by crystal violet staining based analysis; format: functional; conditions: dose 1-100 µM; method in brief: as §3
[23] = target: Glyceraldehyde-3-phosphate dehydrogenase (Homo sapiens) (UniProt P04406); experiment: Binding affinity to human recombinant his tagged GAPDH expressed in Escherichia coli assessed elimination of racker band measured within 1 min by spectrophotometric analysis; method in brief: as §2
Fibroblast = experiment: Antiproliferative activity against human Fibroblast assessed as reduction in cell growth at high concentration incubated for 48 hrs by crystal violet staining based analysis relative to control; format: functional; set-up: scale not given: the % may be the effect or the level left; method in brief: as §3
[24] = target: Glyceraldehyde-3-phosphate dehydrogenase (Homo sapiens) (UniProt P04406); experiment: Binding affinity to human recombinant his tagged GAPDH expressed in Escherichia coli assessed as time constant at 200 uM measured after 30 hrs by spectrophotometric analysis; method in brief: as §2
[25] = target: Glyceraldehyde-3-phosphate dehydrogenase (Homo sapiens) (UniProt P04406); experiment: Binding affinity to human recombinant his tagged GAPDH expressed in Escherichia coli assessed elimination of racker band at measured after 30 hrs by spectrophotometric analysis; method in brief: as §2
PaCa-44 [26] = experiment: Antiproliferative activity against human PaCa-44 cells assessed as reduction in cell growth at 100 uM incubated for 48 hrs by crystal violet staining based analysis; format: functional; method in brief: as §3

Sequence of Glyceraldehyde-3-phosphate dehydrogenase (Homo sapiens) (P04406 2-335 limits assumed): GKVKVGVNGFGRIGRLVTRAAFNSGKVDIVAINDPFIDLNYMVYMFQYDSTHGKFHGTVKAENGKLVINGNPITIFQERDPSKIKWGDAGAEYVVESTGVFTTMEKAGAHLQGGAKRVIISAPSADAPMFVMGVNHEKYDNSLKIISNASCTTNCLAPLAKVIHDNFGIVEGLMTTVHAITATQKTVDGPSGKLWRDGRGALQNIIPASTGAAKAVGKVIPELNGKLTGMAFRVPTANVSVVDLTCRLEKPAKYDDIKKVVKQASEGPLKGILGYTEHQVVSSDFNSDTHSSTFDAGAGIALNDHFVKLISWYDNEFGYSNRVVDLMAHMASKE

SMILES: C=CC(=O)N1CCC[C@@H](n2nc(-c3ccc(Oc4ccccc4)cc3)c3c(N)ncnc32)C1
- K [1]: 10.4 10^-4/M/s

SMILES: O=C(O)c1ccccc1C1CC(Br)=NO1 (centres undefined)
- inhibition [2]: inactive

SMILES: CC(C)[C@H]1CC[C@@]2(CO2)[C@H]2C(=O)OCC(C(=O)O)=C[C@H]12
- K [3]: 0.701 min

SMILES: BrC1=NOC2(CCCc3ccccc32)C1 (centres undefined)
- Activity (PaCa-44 [4]): Active
- inhibition [5]: 100%
- Activity (MIA PaCa-2 [6]): Active
- Activity (PaCa-44 [7]): Active
- IC50 (MIA PaCa-2 [8]): 15.2 µM
- IC50 (PANC-1 [9]): 21.7 µM
- Activity (PANC-1 [10]): Active
- K [11]: 5.25 10^-6/s
- inhibition [12]: 100%
- Activity (PANC-1 [13]): Active
- inhibition [14]: 100%
- Activity (PaCa-3): Active
- K [3]: 0.2 min
- inhibition [15]: 100%
- inhibition [16]: 100%
- inhibition [17]: 40%
- Activity [18]: 42%
- IC50 [19]: 16.2 µM
- inhibition [20]: 100%
- K [1]: 8.75 10^-6/M/s
- IC50 [21]: 4.69 µM
- Activity (MIA PaCa-2 [22]): Active
- inhibition [23]: Active
- Activity (Fibroblast): 20%

SMILES: BrC1=NOC(c2ccc(-c3nnn[nH]3)cc2)C1 (centres undefined)
- inhibition [2]: inactive

SMILES: BrC1=NOC(c2cccs2)C1 (centres undefined)
- inhibition [2]: inactive

SMILES: O=C(O)c1cccc(C2CC(Br)=NO2)c1 (centres undefined)
- inhibition [17]: 20%

SMILES: Oc1ccc(C2CC(Br)=NO2)cc1 (centres undefined)
- inhibition [17]: 40%

SMILES: O=C(O)c1ccc(C2CC(Br)=NO2)cc1 (centres undefined)
- K [11]: 1.11 10^-6/s
- inhibition [17]: 40%
- K [1]: 1.84 10^-6/M/s

SMILES: NS(=O)(=O)c1ccc(C2CC(Br)=NO2)cc1 (centres undefined)
- inhibition [2]: inactive

SMILES: BrC1=NOC(c2ccccc2)C1 (centres undefined)
- K [11]: 6.62 10^-5/s
- inhibition [17]: 40%
- K [24]: 908 min
- inhibition [25]: inactive
- K [1]: 1.1 10^-4/M/s

SMILES: O=C(O)c1ccc2c(c1)CCCC21CC(Br)=NO1 (centres undefined)
- K [11]: < 1 10^-8/s
- inhibition [15]: 40%
- Activity (PaCa-44 [26]): Active
- inhibition [16]: 100%
- inhibition [17]: 40%
- inhibition [20]: 30%
- K [1]: < 1 10^-8/M/s

SMILES: O=S(=O)(O)c1ccc(C2CC(Br)=NO2)cc1 (centres undefined)
- inhibition [17]: 20%

SMILES: O=C(O)c1ccc(C2CC(Br)=NO2)s1 (centres undefined)
- inhibition [17]: 20%
